Data: ChEMBL document CHEMBL3526002, “Tissue distribution and identification of radioactivity components at elimination phase after oral administration of [¹⁴C]CS-1036, an α-amylase inhibitor, to rats” (Drug Metab Dispos, 2013)

Legend:
Plasma [1] = experiment: Drug uptake in albino F344/DuCrlCrlj rat assessed as radioactivity in aspartic acid in plasma protein at 10 mg/kg, po administered for 5 days by accelerator mass spectrometry analysis; format: ADME, organism-based; parameters: dose 10 mg/kg, dosed compound name [14C]CS-1036, route oral; conditions: in vivo, 120 h
Outline: (§1)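 Rats were dosed orally with [14C]CS-1036 at 10 mg/kg/day for 5 days. Pooled plasma protein was washed and HCl-hydrolysed, then PTC-derivatized. It was separated by HPLC (40°C, gradient, UV 254 nm) and fractionated every 6 s over 0–15 min. Fraction 14C was measured by AMS after subtracting matching control-plasma fractions. Peaks were assigned by retention time against amino acid standards, and each fraction was expressed as % of injected radioactivity.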

[2] = Drug uptake in albino F344/DuCrlCrlj rat assessed as radioactivity in palmitic acid in adipose tissue homogenates at 10 mg/kg, po administered for 4 days by LC-MS/MS spectra analysis; conditions: in vivo, 96 h
Plasma [3] = experiment: Drug level in albino F344/DuCrlCrlj rat plasma treated with [14C]CS-1036 at 10 mg/kg, po after 8 to 72 hrs by liquid scintillation counting; format: ADME, organism-based; parameters: dose 10 mg/kg, dosed compound name [14C]CS-1036, route oral; conditions: in vivo
Plasma [4] = experiment: Drug metabolism in albino F344/DuCrlCrlj rat plasma protein treated with at 10 mg/kg, po of [14C]CS-1036 administered for 5 days by liquid scintillation counting; format: ADME, organism-based; parameters: dose 10 mg/kg, dosed compound name [14C]CS-1036, route oral; conditions: in vivo, 120 h
Outline: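 Male F344/DuCrlCrlj rats (n = 3) received oral [14C]CS-1036 at 10 mg/kg/day for 5 days at 24-h intervals, with food freely available. Plasma was taken from the abdominal aorta 24 h after the fifth dose and pooled. It was precipitated with acetonitrile, and the pellets were washed with 0.4 M TCA, 80% methanol and 30% ether/ethanol until washes were below twice background. Pellets were HCl-hydrolysed, and recovered radioactivity was counted by LSC.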

Rattus norvegicus = experiment: Half life in po dosed rat dosed and assessed as 1,4-dideoxy-1,4-imino-D-arabinitol level (M1); format: ADME, organism-based; parameters: dosed compound name M1; conditions: in vivo
Intestine = experiment: Drug metabolism in po dosed rat in intestinal flora treated with [14C]CS-1036 by liquid scintillation counting; format: ADME, organism-based; parameters: dosed compound name [14C]CS-1036; conditions: in vivo
[5] = Drug excretion in po dosed rat urine dosed as [14C]CS-1036 assessed as 1,4-dideoxy-1,4-imino-D-arabinitol (M1) level up to 24 hrs; format: ADME, organism-based; parameters: dosed compound name [14C]CS-1036; conditions: in vivo
Plasma [6] = experiment: Drug uptake in albino F344/DuCrlCrlj rat assessed as radioactivity in glutamic acid in plasma protein at 10 mg/kg, po administered for 5 days by accelerator mass spectrometry analysis; format: ADME, organism-based; parameters: dose 10 mg/kg, dosed compound name [14C]CS-1036, route oral; conditions: in vivo, 120 h; outline: as §1
[7] = Systemic absorption of acarbose estimated from drug excretion in human urine; format: ADME; parameters: dosed compound name acarbose
[8] = Drug uptake in albino F344/DuCrlCrlj rat assessed as radioactivity in oleic acid in adipose tissue homogenates at 10 mg/kg, po administered for 4 days by LC-MS/MS spectra analysis; conditions: in vivo, 96 h

In the case of `N[C@@H](CC(=O)O)C(=O)O` [ASPARTIC ACID], the Compound recovery (Plasma [1]) is reported as 18.5%.
In the case of `CCCCCCCCCCCCCCCC(=O)O` [PALMITIC ACID], the Compound recovery [2] is reported as “Active”.
With `OC[C@H]1NC[C@@H](O)[C@@H]1O` the Drug metabolism (Plasma [3]) was “metabolite_detected”, the Drug metabolism (Plasma [4]) was “metabolite_detected” and the t1/2 (Rattus norvegicus) was 48 min. The Drug metabolism (Intestine) was “metabolite_detected” and the Compound recovery [5] was 5.3%.
Compound `N[C@@H](CCC(=O)O)C(=O)O` [GLUTAMIC ACID] has a Compound recovery (Plasma [6]) of 36.5%.
Compound `C[C@H]1O[C@H](O[C@H]2[C@H](O)[C@@H](O)[C@@H](O[C@H]3[C@H](O)[C@@H](O)C(O)O[C@@H]3CO)O[C@@H]2CO)[C@H](O)[C@@H](O)[C@@H]1N[C@H]1C=C(CO)[C@@H](O)[C@H](O)[C@H]1O` (stereo not given in full) [ACARBOSE] has a Fa [7] of 1.7%.
In the case of `CCCCCCCC/C=C\CCCCCCCC(=O)O` [OLEIC ACID], the Compound recovery [8] is reported as “Active”.
